≈ marks a conversion by molar mass, not a printed value. One block for each compound: values may come before it.
Legend:
[1] = system: Staphylococcus aureus; assay: Antibacterial activity against Staphylococcus aureus JC9213 by CLSI based broth dilution assay; assay type: functional
[2] = Inhibition of protein synthesis in mitochondria (unknown origin) assessed as [35S]methionine incorporation incubated for 15 to 120 mins by paper disk assay; parameters: species or system Homo sapiens
[3] = system: Staphylococcus aureus; assay: Antibacterial activity against methicillin-sensitive Staphylococcus aureus ATCC 8235-4 measured after 16 hrs by broth microdilution method; assay type: functional; details: ATCC 8235-4, 16 h
Procedure, shortened: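 Overnight culture diluted 1:200 into plates, sealed, shaken at 150 RPM at 37 °C for 16 h, then OD600 read. MIC defined as the concentration giving at least 90% growth inhibition relative to DMSO-treated wells; μM converted to μg/mL and rounded to nearest integer.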

[4] = system: Staphylococcus aureus; assay: Antibacterial activity against methicillin-sensitive Staphylococcus aureus ATCC 8235-4 at 6 ug/ml measured after 16 hrs by broth microdilution method relative to control; assay type: functional; details: ATCC 8235-4, 16 h
Procedure, shortened: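 Overnight S. aureus 8235-4 culture diluted 1:200 into LB broth containing compound at 4–22 μM in 2 μM steps. Plates sealed and shaken at 150 rpm, 37 °C, 16 h. OD600 read, and growth inhibition expressed relative to DMSO carrier-only wells. μM values converted to μg/mL and rounded to the nearest integer.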

[5] = system: Staphylococcus aureus; assay: Antibacterial activity against methicillin-resistant Staphylococcus aureus ATCC 43300 measured after 18 hrs by broth microdilution method; assay type: functional; details: ATCC 43300, 18 h
Procedure, shortened: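 S. aureus ATCC 43300 grown overnight in cation-adjusted Mueller Hinton broth at 37 °C, diluted 40-fold and regrown 1.5-3 h to mid-log. Inoculum 5×10^5 CFU/mL added to 8-point 1:2 serial dilutions from a top final concentration of 32 μg/mL or 20 μM, DMSO ≤0.5%, in duplicate. Incubated 18 h at 37 °C without shaking.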

[6] = Aqueous solubility of compound; assay type: physicochemical; details: buffer
[7] = Stability in gastric pH assessed as compound remaining after 24 hrs relative to control; assay type: physicochemical
[8] = system: HepG2; assay: Cytotoxicity against human HepG2 cells assessed as reduction in cell viability by CellTiter-Glo assay; assay type: cell-based
[9] = target: T1, Cytochrome P450 1A2 (Homo sapiens, UniProt P05177); assay: Inhibition of CYP1A2 (unknown origin); assay type: ADME
T1 sequence (P05177 whole entry): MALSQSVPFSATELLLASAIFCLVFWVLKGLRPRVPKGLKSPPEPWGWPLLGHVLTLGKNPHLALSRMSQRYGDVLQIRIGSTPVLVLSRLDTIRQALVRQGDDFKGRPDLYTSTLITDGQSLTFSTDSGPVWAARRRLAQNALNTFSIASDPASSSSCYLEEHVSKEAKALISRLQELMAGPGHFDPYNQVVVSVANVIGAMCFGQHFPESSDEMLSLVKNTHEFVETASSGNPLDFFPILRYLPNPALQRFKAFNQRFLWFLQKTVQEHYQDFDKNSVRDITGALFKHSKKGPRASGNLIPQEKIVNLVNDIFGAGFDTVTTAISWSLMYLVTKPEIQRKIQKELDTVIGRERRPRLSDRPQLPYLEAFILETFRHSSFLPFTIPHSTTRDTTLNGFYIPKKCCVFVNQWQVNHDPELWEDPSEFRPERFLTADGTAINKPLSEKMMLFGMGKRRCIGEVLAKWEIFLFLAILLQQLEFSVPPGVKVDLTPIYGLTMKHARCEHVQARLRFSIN

[10] = target: Cytochrome P450 2C9 (Homo sapiens, UniProt P11712); assay: Inhibition of CYP2C9 (unknown origin); assay type: ADME
[11] = target: Cytochrome P450 2C19 (Homo sapiens, UniProt P33261); assay: Inhibition of CYP2C19 (unknown origin); assay type: ADME
[12] = target: Cytochrome P450 2D6 (Homo sapiens, UniProt P10635); assay: Inhibition of CYP2D6 (unknown origin); assay type: ADME
[13] = target: Cytochrome P450 3A4 (Homo sapiens, UniProt P08684); assay: Inhibition of CYP3A4 (unknown origin); assay type: ADME
[14] = Half life in mouse hepatocytes
[15] = system: Staphylococcus aureus; assay: Antibacterial activity against methicillin-resistant Staphylococcus aureus ATCC 43300 at 6 ug/ml measured after 18 hrs by broth microdilution method relative to control; assay type: functional; details: ATCC 43300, 18 h

Sequence of Cytochrome P450 2D6 (P10635 whole entry): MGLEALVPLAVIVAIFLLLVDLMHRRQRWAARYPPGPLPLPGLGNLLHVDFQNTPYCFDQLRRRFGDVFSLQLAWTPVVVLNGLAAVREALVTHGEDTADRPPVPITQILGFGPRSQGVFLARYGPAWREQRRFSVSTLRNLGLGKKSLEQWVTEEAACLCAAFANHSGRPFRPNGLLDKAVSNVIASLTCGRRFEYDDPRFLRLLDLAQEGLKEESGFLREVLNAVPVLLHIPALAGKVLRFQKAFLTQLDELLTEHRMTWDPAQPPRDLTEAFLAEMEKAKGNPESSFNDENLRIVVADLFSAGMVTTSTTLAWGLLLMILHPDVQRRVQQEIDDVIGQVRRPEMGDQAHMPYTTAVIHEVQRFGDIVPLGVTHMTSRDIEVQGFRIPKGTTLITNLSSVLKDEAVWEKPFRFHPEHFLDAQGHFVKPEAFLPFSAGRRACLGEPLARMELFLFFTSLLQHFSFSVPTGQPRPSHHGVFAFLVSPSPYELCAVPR
Sequence of Cytochrome P450 3A4 (P08684 whole entry): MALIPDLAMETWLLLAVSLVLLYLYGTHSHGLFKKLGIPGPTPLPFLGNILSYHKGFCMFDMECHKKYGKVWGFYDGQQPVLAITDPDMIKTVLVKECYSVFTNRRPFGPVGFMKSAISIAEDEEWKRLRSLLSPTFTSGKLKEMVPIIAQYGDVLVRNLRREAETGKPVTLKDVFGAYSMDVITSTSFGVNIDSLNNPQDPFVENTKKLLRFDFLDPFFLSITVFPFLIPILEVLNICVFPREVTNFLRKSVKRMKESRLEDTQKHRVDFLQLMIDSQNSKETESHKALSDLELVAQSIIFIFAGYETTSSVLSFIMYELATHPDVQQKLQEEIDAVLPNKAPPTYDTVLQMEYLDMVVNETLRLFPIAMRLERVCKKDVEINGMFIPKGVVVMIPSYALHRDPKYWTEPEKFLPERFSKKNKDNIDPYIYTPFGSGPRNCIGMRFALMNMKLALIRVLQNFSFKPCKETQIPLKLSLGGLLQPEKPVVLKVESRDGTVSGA
Sequence of Cytochrome P450 2C9 (P11712 whole entry): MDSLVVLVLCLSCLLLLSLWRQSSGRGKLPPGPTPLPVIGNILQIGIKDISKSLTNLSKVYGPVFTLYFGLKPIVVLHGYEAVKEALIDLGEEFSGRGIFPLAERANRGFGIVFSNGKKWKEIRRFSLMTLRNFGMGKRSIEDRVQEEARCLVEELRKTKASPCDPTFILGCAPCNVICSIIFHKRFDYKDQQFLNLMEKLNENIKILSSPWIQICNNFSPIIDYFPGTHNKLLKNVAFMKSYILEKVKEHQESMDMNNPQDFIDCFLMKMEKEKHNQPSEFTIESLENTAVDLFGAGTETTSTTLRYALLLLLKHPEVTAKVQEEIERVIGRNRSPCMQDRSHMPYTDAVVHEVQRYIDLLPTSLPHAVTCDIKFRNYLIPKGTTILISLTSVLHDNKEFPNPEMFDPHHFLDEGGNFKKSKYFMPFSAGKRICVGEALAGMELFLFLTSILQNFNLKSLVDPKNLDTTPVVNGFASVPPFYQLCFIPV
Sequence of Cytochrome P450 2C19 (P33261 whole entry): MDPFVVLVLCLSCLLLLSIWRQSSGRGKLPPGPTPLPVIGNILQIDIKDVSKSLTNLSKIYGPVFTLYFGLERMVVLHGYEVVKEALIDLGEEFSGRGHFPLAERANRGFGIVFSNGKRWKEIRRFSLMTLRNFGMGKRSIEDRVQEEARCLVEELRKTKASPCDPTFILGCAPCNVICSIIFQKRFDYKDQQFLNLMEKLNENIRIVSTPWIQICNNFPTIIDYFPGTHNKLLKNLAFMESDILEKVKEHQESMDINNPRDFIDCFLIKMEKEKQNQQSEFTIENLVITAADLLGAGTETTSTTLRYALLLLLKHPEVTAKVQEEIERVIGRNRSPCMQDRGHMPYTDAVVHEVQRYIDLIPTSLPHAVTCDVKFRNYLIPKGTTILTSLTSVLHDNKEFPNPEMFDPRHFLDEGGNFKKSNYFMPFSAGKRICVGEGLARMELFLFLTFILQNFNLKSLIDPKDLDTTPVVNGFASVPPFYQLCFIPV

MIC [1]: 1 µg/mL (≈ 2.99 µM)
IC50 [2]: 0.95 µg/mL (≈ 2.84 µM)
SMILES: CC(=O)NC[C@H]1CN(c2ccc(C3=CCOCC3)c(F)c2)C(=O)O1

SMILES: CC(=O)NC[C@H]1CN(c2ccc(-n3cncn3)c(F)c2)C(=O)O1
MIC [1]: 4 µg/mL (≈ 12.5 µM)
IC50 [2]: 1.7 µg/mL (≈ 5.32 µM)

MIC [1]: 2 µg/mL (≈ 5.19 µM)
IC50 [2]: 0.83 µg/mL (≈ 2.15 µM)
SMILES: C/N=c1\ccc(-c2ccc(N3C[C@H](CNC(C)=O)OC3=O)cc2F)ccc1O

MIC [3]: > 32 µg/mL
SMILES: CC(=O)NC[C@H]1CN(c2ccc(N3CCOC4(CCN(C)C4)C3)c(F)c2)C(=O)O1 (some centres undefined)

SMILES: CC(=O)NC[C@H]1CN(c2ccc(N3CCOC4(CCOC4)C3)c(F)c2)C(=O)O1 (some centres undefined)
inhibition at 6 µg/mL [4]: 65%

MIC [3]: > 32 µg/mL
SMILES: CC(=O)NC[C@H]1CN(c2ccc(N3CCOC(C)(CCCOC(C)=O)C3)c(F)c2)C(=O)O1 (some centres undefined)

SMILES: CC(=O)NC[C@H]1CN(c2ccc(N3CCOC(C)(CCCO)C3)c(F)c2)C(=O)O1 (some centres undefined)
MIC [5]: > 32 µg/mL

MIC [3]: > 32 µg/mL
SMILES: CC(=O)NC[C@H]1CN(c2ccc(N3CCOC(C)(CCN(C)C)C3)c(F)c2)C(=O)O1 (some centres undefined)

SMILES: CC(=O)NC[C@H]1CN(c2ccc(N3CCOC(C)(C)C3)c(F)c2)C(=O)O1
MIC [5]: 8 µg/mL (≈ 21.9 µM)

MIC [3]: 9 µg/mL (≈ 22.1 µM)
solubility [6]: > 48.49 µg/mL
Stability [7]: 89%
INH [9]: > 100 µM
INH [10]: > 100 µM
INH [11]: > 100 µM
INH [12]: > 100 µM
INH [13]: > 100 µM
t1/2 [14]: 2.138 h
SMILES: CC(=O)NC[C@H]1CN(c2ccc(N3CCO[C@]4(CCCOC4)C3)c(F)c2)C(=O)O1
EC50 [8]: > 30 µM

SMILES: C=CCC1(C)CN(c2ccc(N3C[C@H](CNC(C)=O)OC3=O)cc2F)CCO1 (some centres undefined)
MIC [5]: 16 µg/mL (≈ 40.9 µM)

SMILES: CC(=O)NC[C@H]1CN(c2ccc(N3CCO[C@@]4(CCCOC4)C3)c(F)c2)C(=O)O1
MIC [5]: 5 µg/mL (≈ 12.3 µM)
MIC [3]: 6 µg/mL (≈ 14.7 µM)
solubility [6]: > 52.15 µg/mL
Stability [7]: 94%
EC50 [8]: > 30 µM
INH [9]: > 100 µM
INH [10]: > 100 µM
INH [11]: > 100 µM
INH [12]: > 100 µM
INH [13]: > 100 µM
t1/2 [14]: 2.83 h

SMILES: CCCC1(CO)CN(c2ccc(N3C[C@H](CNC(C)=O)OC3=O)cc2F)CCO1 (some centres undefined)
inhibition at 6 µg/mL [4]: 48%

MIC [3]: 7 µg/mL (≈ 17.2 µM)
SMILES: CC(=O)NC[C@H]1CN(c2ccc(N3CCOC4(CCCOC4)C3)c(F)c2)C(=O)O1 (some centres undefined)

SMILES: CC(=O)NC[C@H]1CN(c2ccc(N3CCOC4(CCCN(C(C)=O)C4)C3)c(F)c2)C(=O)O1 (some centres undefined)
inhibition at 6 µg/mL [15]: 18%
inhibition at 6 µg/mL [4]: 18%

SMILES: CCCC1(C)CN(c2ccc(N3C[C@H](CNC(C)=O)OC3=O)cc2F)CCO1 (some centres undefined)
MIC [5]: 16 µg/mL (≈ 40.7 µM)

MIC [3]: > 32 µg/mL
SMILES: CC(=O)NC[C@H]1CN(c2ccc(N3CCOC4(CCNC4)C3)c(F)c2)C(=O)O1 (some centres undefined)

MIC [3]: > 32 µg/mL
SMILES: C=CCC1(COCc2ccccc2)CN(c2ccc(N3C[C@H](CNC(C)=O)OC3=O)cc2F)CCO1 (some centres undefined)

MIC [3]: > 32 µg/mL
SMILES: CC(=O)NC[C@H]1CN(c2ccc(N3CCOC4(CCCNC4)C3)c(F)c2)C(=O)O1 (some centres undefined)

SMILES: CC(=O)NC[C@H]1CN(c2ccc(N3CCN(C(=O)CO)CC3)c(F)c2)C(=O)O1 [EPEREZOLID]
MIC [1]: 2 µg/mL (≈ 5.07 µM)
IC50 [2]: 4.2 µg/mL (≈ 10.6 µM)

SMILES: CC(=O)NC[C@H]1CN(c2ccc(N3CCOCC3)c(F)c2)C(=O)O1 [LINEZOLID]
IC50 [2]: 12.8 µg/mL (≈ 37.9 µM)
MIC [5]: 1 µg/mL (≈ 2.96 µM)
Stability [7]: 98%
EC50 [8]: > 30 µM
INH [9]: > 100 µM
INH [10]: > 100 µM
INH [11]: > 100 µM
INH [12]: > 100 µM
INH [13]: > 100 µM
t1/2 [14]: > 3.613 h

Source: ChEMBL document CHEMBL4346763, “Incorporation of a chiral gem-disubstituted nitrogen heterocycle yields an oxazolidinone antibiotic with reduced mitochondrial toxicity” (Bioorg Med Chem Lett, 2019)
